In the library only some 1.8% were active in any assay of this set; here they are far more common.
TAG inh: inhibitors of triacylglycerol accumulation, primary screen, cell-based, uHTS, fluorescence, H9c2; H9c2 cells, Nile Red lipid (TAG) fluorescence; cells loaded with 200 µM oleic acid; inhibition, % at 12.5 µM; 0.66% of 230,000 active; AID 651582, 2012;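 active = pattern-corrected inhibition of lipid staining of at least 50% with the nuclear-stain viability signal not falling by more than 50%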
Jurkat NFkB inh: inhibitors of induced NF-kB luciferase reporter, primary screen, TCR NF-kB activation inhibitor project, cell-based, luminescence, uHTS. 0.53% of 330,000 active. Jurkat, PMA/ionomycin-induced NF-kB luciferase reporter. inhibition, % at 4 µM; in the data active = inhibition above about 50%
Gli-Sufu antag: Gli-Sufu pathway antagonists, primary screen, luciferase luminescence, Sufu-KO-LIGHT cells, uHTS; 0.74% of 340,000 active; Sufu-KO-LIGHT fibroblasts, Gli luciferase reporter luminescence; inhibition, % at 5 µM; AID 588413, 2011;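 active = inhibition above about 55%, limit read from the data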
697 NFkB inh: inhibitors of PMA/ionomycin-induced NF-kB reporter, 697 cells, primary screen, B-cell NF-kB inhibitor project, cell-based, luminescence, uHTS; 697 B-cell NF-kB luciferase reporter, 16 h; inhibition, % at 4 µM; 0.33% of 330,000 active; in the data active = inhibition above about 35%
iPSC survival up: enhancers of single-cell hiPSC survival, primary screen, ATPlite luminescence. survival enhancement, % at 20 µM. 100% = ROCK inhibitor wells, 0% = DMSO. 0.044% of 360,000 active. AID 602274, 2012; in the data active = survival enhancement above about 18%;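 also: cells exposed to compounds for 16 hours before the ATP read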
Lipid droplet: inhibitors of hepatocyte lipid droplet formation, primary screen, imaging, high-throughput imaging, BODIPY stain; AML12 mouse hepatocytes, oleate lipid droplets; inhibition, % at 6.5 µM; 0.4% of 240,000 active;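 active = lipid droplet intensity inhibited by at least 50%, with more than 500 cells counted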
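Assay system: AML12 hepatocytes (mouse) / Also added: 100 µM oleic acid challenge / Times: overnight treatment with compound plus oleate / Detection: high-content imaging of BODIPY-stained droplets and DAPI nuclei / Evaluation: % inhibition of lipid droplet signal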
697 NFkB conf: PMA/ionomycin-induced NF-kB reporter inhibitors, 697 retest, confirmation, B-cell NF-kB inhibitor project, cell-based, luminescence, single concentration; shares compounds with 697 NFkB inh; 697 B-cell NF-kB luciferase, 16 h; inhibition, % at 4 µM; 35% of 2,000 active; AID 449746, 2010; in the data active = inhibition mostly above about 28%, no sharp cut-off; inactive = mostly below about 22%
Each line names hits and unclear results; the compound was inactive in the other large screens (follow-up assays come after a bar, where shown).

Cc1ccc(NC(=O)c2sc3ccccc3c2Cl)nc1	none (no result: TAG inh, Lipid droplet) | 697 NFkB conf inactive
CC(C)Oc1cc(O)c2c(=O)c(-c3ccc(O)cc3)coc2c1	none | 697 NFkB conf inactive
COc1cc(-c2noc(C)c2/C=C/c2ccc(C(=O)O)cc2)cc(OC)c1OC	697 NFkB inh 37 | 697 NFkB conf inactive
CCN1C(=O)Nc2cccc3cccc1c23	697 NFkB inh 37 (no result: Lipid droplet) | 697 NFkB conf 36
C(COC1CC2CC1C1C2CC2OC21)OC1CC2CC1C1C2CC2OC21 (stereo not drawn)	none (no result: Jurkat NFkB inh, 697 NFkB inh, Lipid droplet)
Cc1ccnc2nc(C(=O)OCC(=O)NC(=O)NCc3ccco3)nn12	none
COc1ccccc1Oc1ccc(S(=O)(=O)N2CCOCC2)cc1S(=O)(=O)N1CCOCC1	none (no result: TAG inh)
O=c1c2ccccc2nnn1COc1cccc(Cl)c1	none
NC(=O)c1cc([N+](=O)[O-])ccc1NCc1ccc(O)cc1	697 NFkB inh 37 (no result: Lipid droplet) | 697 NFkB conf inactive
COC(=O)c1c(NC(=O)Cn2cnc([N+](=O)[O-])n2)sc2c1CCC(C)C2 (stereo not drawn)	none (no result: TAG inh)
COc1ccccc1NC(=O)COC(=O)COc1cccc2c1OC(C)(C)C2	none (no result: Lipid droplet)
C/C(=N\Nc1nc(C(C)(C)C)cs1)c1ccc(O)cc1	none
COc1ccc(-c2nc(N)c(C#N)c(-c3cccnc3)c2C)cc1	none
Cc1cc(C)c2c(N)c(C(=O)Nc3ncc(C)s3)sc2n1	Gli-Sufu antag 67 | 697 NFkB conf inactive
COc1cc(/C=N/NC(=O)CSc2ccccn2)ccc1OC(C)C	none
Cn1c(=O)n(C)c2cc(NC(=O)CSc3nnc(-c4ccccc4O)n3-c3ccccc3)ccc21	697 NFkB inh 36 (no result: TAG inh) | 697 NFkB conf 41
O=C(O)c1cccc(Nc2ncnc3sccc23)c1	697 NFkB inh 52 (no result: TAG inh) | 697 NFkB conf inactive
COc1ccc(NC(=O)CN(C)S(=O)(=O)c2ccc(Cl)cc2)cn1	none (no result: Lipid droplet)
CC(NC(=O)/C=C/c1ccc(Br)cc1)c1ccc(Cl)cc1 (stereo not drawn)	none (no result: TAG inh)
CCCNC(=O)N1CCN(C(c2ccccc2)c2ccccc2)CC1	none
CC1CCC(C(C)C)C(OC(=O)C[n+]2cccc(C(N)=O)c2)C1 (stereo not drawn)	none (no result: Lipid droplet)
Cc1cccc(/C=C2\CCC(=C3SCCCS3)C2=O)c1	none (no result: Lipid droplet) | 697 NFkB conf inactive
COc1ccc(CC(=O)Nc2ccc(N3CCOCC3)cc2)cc1S(=O)(=O)N1CCOCC1	697 NFkB inh 39 | 697 NFkB conf inactive
CSCCC(NC(C)=O)C(=O)Oc1ccc2c3c(c(=O)oc2c1)CCCC3 (stereo not drawn)	none (no result: Jurkat NFkB inh, 697 NFkB inh, Lipid droplet)
Cc1cc(/C=C2\SC(=O)N(C)C2=O)c(C)n1-c1ccc(O)cc1	none | 697 NFkB conf inactive
CSCC[C@H](NC(=O)Nc1cccc(Br)c1)C(=O)O	none
O=C1CC(c2cccnc2)c2cc3c(cc2N1)OCCO3 (stereo not drawn)	none
Cc1c(NS(=O)(=O)c2cc(C(=O)NCc3cccnc3)ccc2Cl)c(=O)n(-c2ccccc2)n1C	none (no result: Lipid droplet)
Cc1cc(NCc2ccccc2)n2ncc(-c3ccccc3)c2n1	none (no result: TAG inh) | 697 NFkB conf inactive
COc1ccc(/C=C2\SC(=S)N(CCC(=O)Nc3cccc(O)c3)C2=O)cc1	697 NFkB inh 47 (no result: Lipid droplet) | 697 NFkB conf 54
CC1(C)CC(=O)C=C(Nc2ccc(C(=O)O)c(O)c2)C1	none (no result: TAG inh)
Cc1cccc2cc(CN(Cc3ccco3)C(=O)c3ccncc3)c(=O)[nH]c12	697 NFkB inh 36 | 697 NFkB conf inactive
COc1ccc(/C=C2\SC(=S)N(CCCC(=O)Nc3ccc(O)cc3)C2=O)cc1	697 NFkB inh 69 | 697 NFkB conf 75
CCN(CC)CCCNc1nc2cc(OC)c(OC)cc2c2nc(-c3cccnc3)nn12	none
C=CCC(C(=O)OC)(C(=O)OC)c1ccccc1[N+](=O)[O-]	none
Cc1ccc(S(=O)(=O)/N=C2\C=C(Nc3cccc(C(=O)O)c3)C(=O)c3ccccc32)cc1	none (no result: TAG inh)
COc1ccc(NC(=O)Cn2nnc(C(=O)NCc3ccccc3)c2N)c(OC)c1	none (no result: TAG inh)
Cc1cc(NC(=O)COC(=O)c2ccc(Cl)cc2)no1	none (no result: Jurkat NFkB inh, Gli-Sufu antag, 697 NFkB inh, Lipid droplet)
CN(Cc1cccc(F)c1)CC(O)COCc1ccccc1Cl (stereo not drawn)	none
c1ccc(-c2nc3cc4ccccc4cc3[nH]2)nc1	none | 697 NFkB conf inactive
CCN(CC)C(=O)Cn1nnc(-c2ccc(S(C)(=O)=O)cc2)n1	none
Cc1nc(N2CCC(C)CC2)c2c(C)c(C(=O)O)sc2n1	697 NFkB inh 35 | 697 NFkB conf inactive
COc1ccc(OC)c(NC(=O)Nc2ccc3[nH]ccc3c2)c1	none (no result: Lipid droplet)
COc1ccc(-c2cc3cc4c(cc3cn2)OCO4)cc1	none (no result: Lipid droplet) | 697 NFkB conf inactive
Cc1nc2c(-c3ccccc3)cnn2c(N)c1-c1ccccc1	Gli-Sufu antag 56 (no result: TAG inh) | 697 NFkB conf inactive
COc1ccccc1NC(=S)N1CCN(C(=O)C2CCCO2)CC1 (stereo not drawn)	none
N#Cc1sc(=O)[nH]c1Cl	697 NFkB inh 42 (no result: Lipid droplet) | 697 NFkB conf inactive
CCN(CC)CCNC(=O)c1cccc(NC(=O)C(=O)c2cc(Br)ccc2NC(C)=O)c1	none
CC1=Nc2cc(C(=O)NCC3CCCO3)ccc2Sc2ccc(C)cc21 (stereo not drawn)	none (no result: TAG inh)
Cc1cc(O)ccc1N/C=C/c1onc(C)c1[N+](=O)[O-]	none
COc1ccccc1N(/N=C1\Sc2ccccc2C1=O)C(C)=O	TAG inh 69 | 697 NFkB conf inactive
O=C(CSc1nc2ccccc2c(=O)[nH]1)Nc1ccc(C(=O)O)cc1	none
Cc1c2c(nc3ccccc13)OCC2	none (no result: TAG inh, Jurkat NFkB inh, 697 NFkB inh)
CCN(CC)C(=O)Oc1ccc2ccccc2c1Br	none | 697 NFkB conf inactive
Cc1cc(C(O)c2ncc(-c3cccc4ccccc34)[nH]2)ccc1F (stereo not drawn)	none (no result: Jurkat NFkB inh, Gli-Sufu antag, 697 NFkB inh, Lipid droplet)
Cc1[nH]c2ccccc2c1C(=O)CN1C(=O)NC2(CC(C)CC(C)(C)C2)C1=O (stereo not drawn)	697 NFkB inh 38 (no result: TAG inh) | 697 NFkB conf 49
Cc1cc(NC2CCCC2)n2ncc(-c3ccccc3)c2n1	none (no result: TAG inh) | 697 NFkB conf inactive
Cc1ccnc(NC(=O)Nc2ccc3c(c2)N(C)C(=O)CS3)c1	none (no result: TAG inh) | 697 NFkB conf inactive
COc1ccc(-c2noc(CCC(=O)N3CCN(c4cccc(F)c4)CC3)n2)cc1	none (no result: Jurkat NFkB inh, Lipid droplet)
Cc1cc(C)n2nc(SCCOc3ccccc3F)nc2n1	none
O=C(N/N=C/c1sc(N2CCOCC2)nc1-c1ccccc1)c1ccc(O)cc1	none
CCN1CCN(C(=O)/C=C/c2ccc(F)cc2)CC1	none (no result: Lipid droplet)
